Assay results as given in ChEMBL document CHEMBL4196138, “Antiproliferative Carvotacetones from Sphaeranthus africanus” (J Nat Prod, 2018).

Key:
HEK293 = test: Cytotoxicity against HEK293 cells after 72 hrs by XTT assay; format: cell-based; conditions: Homo sapiens, HEK293, 72 h
Summary of the method: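 HEK-293 cells in DMEM:Ham's F12 (1:1) with 2 mM L-glutamine, 10% FBS, and 1% penicillin/streptomycin at 37 °C in 5% CO2. 10 000 cells/well were treated 72 h with compounds from DMSO stocks (final DMSO 0.5%; vehicle controls). XTT plus electron coupling reagent was added and read photometrically. IC50 from a four-parameter logistic fit; mean ± SEM of six independent experiments.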

CCRF-CEM = test: Cytotoxicity against human CCRF-CEM cells after 72 hrs by XTT assay; format: functional, cell-based
Summary of the method: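 CCRF-CEM leukemia cells in RPMI 1640 with 2 mM L-glutamine, 10% FBS, and penicillin/streptomycin at 37 °C in 5% CO2. 10 000 cells/well were exposed 72 h to a concentration series (final DMSO 0.5%, vehicle control; vinblastine 0.01 μM as positive control). XTT was read photometrically after 4 h. Four-parameter logistic IC50; mean ± SEM, n = 6 independent experiments.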

U-251 = test: Cytotoxicity against human U251 cells after 72 hrs by XTT assay; format: functional, cell-based; conditions: U-251, 72 h
Summary of the method: (§1)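 HCT-116 and U-251 cells grown in high-glucose DMEM with 4 mM L-glutamine, 10% FBS, and 1% penicillin/streptomycin at 37 °C in 5% CO2. 5000 cells/well were attached overnight, then treated 72 h (final DMSO 0.5%; vinblastine 0.01 μM as positive control). XTT was measured photometrically 1.5 h after addition. IC50 by four-parameter logistic fit; mean ± SEM of six independent experiments.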

MDA-MB-231 = test: Cytotoxicity against human MDA-MB-231 cells after 72 hrs by XTT assay; format: functional, cell-based; conditions: MDA-MB-231, 72 h
Summary of the method: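 MDA-MB-231 breast cancer cells kept in RPMI 1640 with 2 mM L-glutamine, 10% FBS, and penicillin/streptomycin at 37 °C in 5% CO2. 5000 cells/well were grown overnight, then exposed 72 h to compounds (final DMSO 0.5%, vehicle control; vinblastine 0.01 μM as positive control). Photometric XTT readout after 1.5 h. Four-parameter logistic IC50; six independent experiments, mean ± SEM.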

HCT-116 = test: Cytotoxicity against human HCT116 cells after 72 hrs by XTT assay; format: functional, cell-based; conditions: HCT-116, 72 h; summary of the method: as §1

Row | Compound | IC50 (HEK293) | IC50 (CCRF-CEM) | IC50 (U-251) | IC50 (MDA-MB-231) | IC50 (HCT-116)
1 | C/C=C(/C)C(=O)O[C@@H]1C=C(CO)C(=O)[C@@H](O)[C@@H]1C(C)C | 5.5 µM | 1.5 µM | 4.3 µM | 6.5 µM | 9.5 µM
2 | C/C=C(/C)C(=O)O[C@@H]1C=C(CO)C(=O)[C@@H](OC(=O)[C@](C)(O)[C@@H](C)Cl)[C@@H]1C(C)C | 2.8 µM | 0.6 µM | 2.1 µM | 1.5 µM | 2.9 µM
3 | C/C=C(/C)C(=O)O[C@@H]1C(=O)C(CO)=C[C@@H](OC(=O)/C(C)=C\C)[C@H]1C(C)C | 2.5 µM | 0.8 µM | 3 µM | 1.8 µM | 3.9 µM
4 | CC[C@]1(O)C[C@@H]2CN(CCc3c([nH]c4ccccc34)[C@@](C(=O)OC)(c3cc4c(cc3OC)N(C)[C@H]3[C@@](O)(C(=O)OC)[C@H](OC(C)=O)[C@]5(CC)C=CCN6CC[C@]43[C@@H]65)C2)C1 [VINBLASTINE] | 0.027 µM | – | – | – | 0.0087 µM
5 | C/C=C(/C)C(=O)O[C@@H]1C(=O)C(CO)=C[C@@H](OC(=O)/C(C)=C/C)[C@H]1C(C)C | 3 µM | 1.3 µM | 2.1 µM | 2 µM | 2.5 µM
6 | C/C=C(/C)C(=O)O[C@@H]1C=C(CO)C(=O)[C@@H](OC(=O)[C@]2(C)O[C@@H]2C)[C@@H]1C(C)C | 3 µM | 1.2 µM | 2.9 µM | 2 µM | 2.6 µM
